Key:
[1] = Binding affinity to HIV1 YU-2 gp120 by isothermal titration calorimetric analysis; parameters: species or system Human immunodeficiency virus 1
[2] = system: Human immunodeficiency virus 1; experiment: Binding affinity to HIV1 YU-2 gp120 assessed as change in gibbs free energy by isothermal titration calorimetric analysis
[3] = system: Human immunodeficiency virus 1; experiment: Antiviral activity against HIV1 AD8 infected in dog Cf2Th/CD4-CCR5 cells assessed as inhibition of viral entry incubated for 30 mins prior to infection and measured after 48 hrs post infection by luciferase reporter gene assay; type: functional, organism-based; details: Human immunodeficiency virus 1, AD8, Cf2Th-CCR5
Method in brief: (§1)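 Cf2Th-CD4/CCR5 target cells infected with recombinant luciferase-expressing HIV-1 pseudoviruses bearing the indicated strain's envelope glycoproteins, with compound at increasing concentrations; infection read as target-cell luciferase activity, expressed as percent of infection without compound; IC50 derived from this.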

[4] = system: Human immunodeficiency virus 1; experiment: Binding affinity to HIV1 YU-2 gp120 assessed as change in entropy by isothermal titration calorimetric analysis
[5] = system: Human immunodeficiency virus 1; experiment: Antiviral activity against HIV1 JRFL infected in dog Cf2Th/CD4-CCR5 cells assessed as inhibition of viral entry incubated for 30 mins prior to infection and measured after 48 hrs post infection by luciferase reporter gene assay; type: functional, organism-based; details: Human immunodeficiency virus 1, JRFL; method in brief: as §1
[6] = system: Human immunodeficiency virus 1; experiment: Binding affinity to HIV1 YU-2 gp120 assessed as change in enthalpy by isothermal titration calorimetric analysis
[7] = system: Human immunodeficiency virus 1; experiment: Antiviral activity against HIV1 pseudotyped with A-MLV envelop glycoprotein infected in dog Cf2Th/CD4-CCR5 cells assessed as inhibition of viral entry incubated for 30 mins prior to infection and measured after 48 hrs post infection by luciferase reporter gene assay; type: functional, organism-based; details: Human immunodeficiency virus 1, Cf2Th-CCR5
Method in brief: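 Control counterscreen: Cf2Th-CD4/CCR5 cells infected with luciferase-expressing HIV-1 pseudotyped with amphotropic murine leukemia virus envelope glycoproteins, compound at increasing concentrations; luciferase activity in target cells as percent of no-compound infection; IC50 from this.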

[8] = system: Human immunodeficiency virus 1; experiment: Antiviral activity against HIV1 YU-2 infected in dog Cf2Th/CD4-CCR5 cells assessed as inhibition of viral entry incubated for 30 mins prior to infection and measured after 48 hrs post infection by luciferase reporter gene assay; type: functional, organism-based; details: Human immunodeficiency virus 1, YU-2, Cf2Th-CCR5; method in brief: as §1
[9] = system: Human immunodeficiency virus 1; experiment: Antiviral activity against HIV1 Clade C infected in human TZM-bl cells assessed as inhibition of viral entry incubated for 30 mins prior to infection and measured after 48 hrs post infection by luciferase reporter gene assay; type: functional, organism-based; details: Human immunodeficiency virus 1, Clade C
[10] = system: Human immunodeficiency virus 1; experiment: Antiviral activity against HIV1 Clade B infected in human TZM-bl cells assessed as inhibition of viral entry incubated for 30 mins prior to infection and measured after 48 hrs post infection by luciferase reporter gene assay; type: functional, organism-based; details: Human immunodeficiency virus 1, Clade B

Row | Structure (SMILES) | Kd [1] [µM] | deltaG [2] [kcal/mol] | IC50 [3] [µM] | -TdeltaS [4] [kcal/mol] | IC50 [5] [µM] | deltaH [6] [kcal/mol] | IC50 [7] [µM] | IC50 [8] [µM] | IC50 [9] [µM] | IC50 [10] [µM]
1 | CNCc1ccc2c(c1)C[C@@H](CNC(=N)N)[C@@H]2NC(=O)C(=O)Nc1ccc(Cl)c(F)c1 | 1.2 | -8.1 | – | 5.1 | > 100 | -13.2 | > 100 | 21 | – | –
2 | N=C(N)NC[C@H]1Cc2ccccc2[C@@H]1NC(=O)C(=O)Nc1ccc(Cl)c(F)c1 | 0.11 | -9.5 | 8.5 | 8.4 | 66.8 | -17.9 | 94.3 | 3.8 | – | –
3 | CN(Cc1ccc2c(c1)C[C@H](CNC(=N)N)[C@H]2NC(=O)C(=O)Nc1ccc(Cl)c(F)c1)C(=N)N | 0.095 | -9.6 | 1.6 | 5.8 | 6.1 | -15.4 | > 100 | 0.8 | – | –
4 | CNCc1ccc2c(c1)[C@@H](NC(=O)C(=O)Nc1ccc(Cl)c(F)c1)[C@H](CNC(=N)N)C2 | 3.4 | -7.5 | > 100 | 3.8 | > 100 | -11.3 | > 100 | 87.8 | – | –

Continued by falling Kd [1], values first:

Row | Kd [1] [µM] | deltaG [2] [kcal/mol] | IC50 [3] [µM] | -TdeltaS [4] [kcal/mol] | IC50 [5] [µM] | deltaH [6] [kcal/mol] | IC50 [7] [µM] | IC50 [8] [µM] | IC50 [9] [µM] | IC50 [10] [µM] | Structure (SMILES)
5 | 0.095 | -9.6 | 1.2 | 4.6 | 19.7 | -14.2 | 83.7 | 1.6 | – | – | CN(Cc1ccc2c(c1)[C@H](NC(=O)C(=O)Nc1ccc(Cl)c(F)c1)[C@@H](CNC(=N)N)C2)C(=N)N
6 | 0.047 | -10 | 3.1 | 10.7 | 14.5 | -20.7 | > 100 | 1.3 | 17 | 3.5 | CNCc1ccc2c(c1)C[C@H](CNC(=N)N)[C@H]2NC(=O)C(=O)Nc1ccc(Cl)c(F)c1
7 | 0.024 | -10.4 | 6.7 | 17.8 | 37.3 | -28.2 | > 100 | 2.1 | – | – | CNCc1ccc2c(c1)[C@H](NC(=O)C(=O)Nc1ccc(Cl)c(F)c1)[C@@H](CNC(=N)N)C2

— ChEMBL document CHEMBL4680075, “Small-Molecule CD4-Mimics: Structure-Based Optimization of HIV-1 Entry Inhibition” (ACS Med Chem Lett, 2016)
